Assay results reported in ChEMBL document CHEMBL4321805, “A Conformational Restriction Strategy for the Identification of a Highly Selective Pyrimido-pyrrolo-oxazine mTOR Inhibitor” (J Med Chem, 2019).
pKd, pKi: −log10 of the molar value.

Key:
[1] = molecular target: Serine/threonine-protein kinase mTOR (Homo sapiens, UniProt P42345); test: Inhibition of alexa fluor 647-labeled kinase tracer 314 binding to recombinant human N-terminal GST-fused mTOR (1360 to 2549 residues) expressed in baculovirus expression system by TR-FRET assay
Method in brief: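 LanthaScreen TR-FRET tracer displacement. GST-fused truncated mTOR (aa 1360–2549) detected with Eu-anti-GST antibody (2 nM). […] Buffer: 50 mM HEPES, 5 mM MgCl2, 1 mM EGTA, 0.01% Pluronic F-127. Ki derived from displacement.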

[2] = molecular target: PI3-kinase p110-alpha/p85-alpha (Homo sapiens, UniProt P42336); test: Inhibition of alexa fluor 647-labeled kinase tracer 314 binding to recombinant human full-length N-terminal His6-tagged p110alpha/p85alpha expressed in baculovirus expression system by TR-FRET assay
Homo sapiens = organism: Homo sapiens; test: Selectivity ratio of Ki for inhibition of alexa fluor 647-labeled kinase tracer 314 binding to recombinant human full-length N-terminal His6-tagged p110alpha/p85alpha expressed in baculovirus expression system to Ki for inhibition of alexa fluor 647-labeled kinase tracer 314 binding to recombinant human N-terminal GST-fused mTOR (1360 to 2549 residues) expressed in baculovirus expression system
Method in brief: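 Ratio of Ki values from the TR-FRET tracer 314 displacement assays. p110α: His6-tagged enzyme, biotin anti-His antibody and Eu-streptavidin (2 nM each), tracer at 20 nM, buffer 50 mM HEPES pH 7.5, 10 mM MgCl2, 1 mM EGTA, 0.01% Brij-35. mTOR: GST-mTOR 1360–2549, Eu-anti-GST, tracer 10 nM, HEPES/5 mM MgCl2/EGTA/Pluronic buffer.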

[3] = molecular target: Phosphatidylinositol 4,5-bisphosphate 3-kinase catalytic subunit alpha isoform (Homo sapiens, UniProt P42336); test: Binding affinity to human wild-type partial length PI3Kalpha (R108 to N1068 residues) expressed in mammalian expression system by kinome scan assay
Method in brief: (§1)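 DNA-tagged kinases competed against immobilized ligand with an 11-point 3-fold serial dilution starting from 30 μM. Kinase bound measured by qPCR of the DNA tags. Kd from standard dose–response curves with the Hill equation (Hill slope −1); mean of duplicate experiments.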

[4] = molecular target: T1, Phosphatidylinositol 4,5-bisphosphate 3-kinase catalytic subunit delta isoform (Homo sapiens, UniProt O00329); test: Binding affinity to human wild-type partial length PI3Kdelta (R108 to Q1044 residues) expressed in mammalian expression system by kinome scan assay; method in brief: as §1
T1 sequence (O00329 whole entry): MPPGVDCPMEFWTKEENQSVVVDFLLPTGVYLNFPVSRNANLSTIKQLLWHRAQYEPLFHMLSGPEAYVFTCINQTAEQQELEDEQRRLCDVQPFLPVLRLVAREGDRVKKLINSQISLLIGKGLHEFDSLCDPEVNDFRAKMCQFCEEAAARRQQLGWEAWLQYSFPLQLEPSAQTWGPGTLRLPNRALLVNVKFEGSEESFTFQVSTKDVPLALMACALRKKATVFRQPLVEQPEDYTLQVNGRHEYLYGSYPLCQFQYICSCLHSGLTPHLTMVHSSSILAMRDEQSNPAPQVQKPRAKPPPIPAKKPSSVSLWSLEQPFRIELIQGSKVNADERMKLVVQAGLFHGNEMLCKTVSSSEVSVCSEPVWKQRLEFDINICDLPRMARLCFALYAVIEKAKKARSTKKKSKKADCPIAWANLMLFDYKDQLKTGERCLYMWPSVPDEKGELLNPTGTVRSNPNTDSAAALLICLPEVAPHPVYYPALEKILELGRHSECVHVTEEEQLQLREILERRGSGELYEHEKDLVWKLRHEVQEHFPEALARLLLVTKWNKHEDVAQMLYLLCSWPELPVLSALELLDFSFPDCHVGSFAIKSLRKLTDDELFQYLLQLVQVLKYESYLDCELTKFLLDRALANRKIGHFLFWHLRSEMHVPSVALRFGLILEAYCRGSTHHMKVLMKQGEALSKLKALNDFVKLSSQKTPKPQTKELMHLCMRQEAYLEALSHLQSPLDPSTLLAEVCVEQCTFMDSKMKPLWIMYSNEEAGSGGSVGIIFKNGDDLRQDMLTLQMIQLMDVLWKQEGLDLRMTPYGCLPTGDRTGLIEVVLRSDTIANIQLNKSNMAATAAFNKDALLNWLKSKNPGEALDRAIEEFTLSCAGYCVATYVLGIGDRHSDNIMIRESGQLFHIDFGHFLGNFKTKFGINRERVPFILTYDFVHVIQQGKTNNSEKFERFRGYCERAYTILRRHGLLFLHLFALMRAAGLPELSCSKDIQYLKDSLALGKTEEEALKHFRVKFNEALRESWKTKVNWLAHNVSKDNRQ

[5] = molecular target: Phosphatidylinositol 4,5-bisphosphate 3-kinase catalytic subunit gamma isoform (Homo sapiens, UniProt P48736); test: Binding affinity to human wild-type partial length PI3Kgamma (S144 to A1102 residues) expressed in mammalian expression system by kinome scan assay; method in brief: as §1
[6] = molecular target: Phosphatidylinositol 4-kinase beta (Homo sapiens, UniProt Q9UBF8); test: Binding affinity to wild-type human full-length PI4Kbeta (M1 to M828 residues) expressed in mammalian expression system by kinome scan assay
Method in brief: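 Competition binding: compound competes with an immobilized ligand for a DNA-tagged kinase. The 11-point, 3-fold serial dilution starts at 30 μM. Bound kinase is quantified by qPCR of the DNA tag. Kd is fitted to a standard dose–response curve using the Hill equation with slope fixed at −1, and reported as the mean of duplicate experiments.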

[7] = molecular target: Phosphatidylinositol 3-kinase catalytic subunit type 3 (Homo sapiens, UniProt Q8NEB9); test: Binding affinity to human wild-type partial length VPS34 (S282 to H879 residues) expressed in mammalian expression system by kinome scan assay; method in brief: as §1
Phosphatidylinositol 3-kinase catalytic subunit type 3, sequence (Q8NEB9 whole entry, the tested form may be a part): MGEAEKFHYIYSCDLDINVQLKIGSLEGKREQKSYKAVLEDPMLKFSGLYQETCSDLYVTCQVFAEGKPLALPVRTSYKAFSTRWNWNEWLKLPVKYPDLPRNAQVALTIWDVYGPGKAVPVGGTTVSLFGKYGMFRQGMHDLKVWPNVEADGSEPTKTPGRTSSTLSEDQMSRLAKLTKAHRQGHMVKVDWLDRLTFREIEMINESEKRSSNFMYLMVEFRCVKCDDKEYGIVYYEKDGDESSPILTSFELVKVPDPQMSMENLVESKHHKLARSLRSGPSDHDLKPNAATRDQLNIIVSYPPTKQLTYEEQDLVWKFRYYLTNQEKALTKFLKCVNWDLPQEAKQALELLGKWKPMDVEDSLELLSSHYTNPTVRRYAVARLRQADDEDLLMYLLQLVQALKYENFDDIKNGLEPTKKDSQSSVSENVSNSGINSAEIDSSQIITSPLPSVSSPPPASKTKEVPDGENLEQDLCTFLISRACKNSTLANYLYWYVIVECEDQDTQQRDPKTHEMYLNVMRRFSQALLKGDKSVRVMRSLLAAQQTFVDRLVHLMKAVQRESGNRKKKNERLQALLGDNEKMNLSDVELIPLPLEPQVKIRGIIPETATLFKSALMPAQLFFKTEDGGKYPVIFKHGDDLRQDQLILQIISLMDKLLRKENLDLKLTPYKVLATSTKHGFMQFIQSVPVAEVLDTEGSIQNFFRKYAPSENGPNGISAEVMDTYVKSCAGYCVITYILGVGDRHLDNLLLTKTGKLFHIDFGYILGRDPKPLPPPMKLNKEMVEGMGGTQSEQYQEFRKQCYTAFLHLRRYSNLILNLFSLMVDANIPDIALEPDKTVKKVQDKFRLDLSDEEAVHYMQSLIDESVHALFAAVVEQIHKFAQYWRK

Phosphatidylinositol 4,5-bisphosphate 3-kinase catalytic subunit alpha isoform, sequence (P42336 whole entry, the tested form may be a part, canonical isoform): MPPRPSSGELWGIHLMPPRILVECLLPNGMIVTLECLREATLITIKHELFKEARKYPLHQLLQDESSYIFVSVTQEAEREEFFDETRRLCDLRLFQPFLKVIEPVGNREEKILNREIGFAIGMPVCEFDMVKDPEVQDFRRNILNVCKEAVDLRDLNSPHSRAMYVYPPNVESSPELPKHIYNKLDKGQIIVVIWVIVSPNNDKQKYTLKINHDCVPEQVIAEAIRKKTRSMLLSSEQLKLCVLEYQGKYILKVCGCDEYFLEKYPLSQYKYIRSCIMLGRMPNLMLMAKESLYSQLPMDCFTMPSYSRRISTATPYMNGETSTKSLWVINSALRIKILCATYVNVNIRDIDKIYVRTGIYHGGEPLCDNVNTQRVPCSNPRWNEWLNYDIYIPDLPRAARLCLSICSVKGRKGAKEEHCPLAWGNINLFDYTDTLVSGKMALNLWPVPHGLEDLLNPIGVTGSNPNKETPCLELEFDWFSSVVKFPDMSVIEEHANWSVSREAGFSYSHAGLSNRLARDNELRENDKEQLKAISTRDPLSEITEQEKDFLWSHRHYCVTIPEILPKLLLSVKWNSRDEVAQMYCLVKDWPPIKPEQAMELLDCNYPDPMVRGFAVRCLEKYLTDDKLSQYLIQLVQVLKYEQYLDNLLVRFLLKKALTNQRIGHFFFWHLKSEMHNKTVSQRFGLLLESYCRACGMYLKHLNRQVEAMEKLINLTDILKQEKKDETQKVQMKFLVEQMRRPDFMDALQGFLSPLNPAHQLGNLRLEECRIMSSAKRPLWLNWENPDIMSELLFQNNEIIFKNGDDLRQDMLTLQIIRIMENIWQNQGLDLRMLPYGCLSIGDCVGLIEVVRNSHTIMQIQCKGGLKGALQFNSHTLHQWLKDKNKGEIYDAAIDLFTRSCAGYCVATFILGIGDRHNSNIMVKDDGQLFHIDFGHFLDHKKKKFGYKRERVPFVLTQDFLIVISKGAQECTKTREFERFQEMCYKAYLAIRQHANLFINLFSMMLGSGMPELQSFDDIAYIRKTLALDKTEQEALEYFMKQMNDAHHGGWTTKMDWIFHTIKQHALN
Phosphatidylinositol 4,5-bisphosphate 3-kinase catalytic subunit gamma isoform, sequence (P48736 whole entry, the tested form may be a part, canonical isoform): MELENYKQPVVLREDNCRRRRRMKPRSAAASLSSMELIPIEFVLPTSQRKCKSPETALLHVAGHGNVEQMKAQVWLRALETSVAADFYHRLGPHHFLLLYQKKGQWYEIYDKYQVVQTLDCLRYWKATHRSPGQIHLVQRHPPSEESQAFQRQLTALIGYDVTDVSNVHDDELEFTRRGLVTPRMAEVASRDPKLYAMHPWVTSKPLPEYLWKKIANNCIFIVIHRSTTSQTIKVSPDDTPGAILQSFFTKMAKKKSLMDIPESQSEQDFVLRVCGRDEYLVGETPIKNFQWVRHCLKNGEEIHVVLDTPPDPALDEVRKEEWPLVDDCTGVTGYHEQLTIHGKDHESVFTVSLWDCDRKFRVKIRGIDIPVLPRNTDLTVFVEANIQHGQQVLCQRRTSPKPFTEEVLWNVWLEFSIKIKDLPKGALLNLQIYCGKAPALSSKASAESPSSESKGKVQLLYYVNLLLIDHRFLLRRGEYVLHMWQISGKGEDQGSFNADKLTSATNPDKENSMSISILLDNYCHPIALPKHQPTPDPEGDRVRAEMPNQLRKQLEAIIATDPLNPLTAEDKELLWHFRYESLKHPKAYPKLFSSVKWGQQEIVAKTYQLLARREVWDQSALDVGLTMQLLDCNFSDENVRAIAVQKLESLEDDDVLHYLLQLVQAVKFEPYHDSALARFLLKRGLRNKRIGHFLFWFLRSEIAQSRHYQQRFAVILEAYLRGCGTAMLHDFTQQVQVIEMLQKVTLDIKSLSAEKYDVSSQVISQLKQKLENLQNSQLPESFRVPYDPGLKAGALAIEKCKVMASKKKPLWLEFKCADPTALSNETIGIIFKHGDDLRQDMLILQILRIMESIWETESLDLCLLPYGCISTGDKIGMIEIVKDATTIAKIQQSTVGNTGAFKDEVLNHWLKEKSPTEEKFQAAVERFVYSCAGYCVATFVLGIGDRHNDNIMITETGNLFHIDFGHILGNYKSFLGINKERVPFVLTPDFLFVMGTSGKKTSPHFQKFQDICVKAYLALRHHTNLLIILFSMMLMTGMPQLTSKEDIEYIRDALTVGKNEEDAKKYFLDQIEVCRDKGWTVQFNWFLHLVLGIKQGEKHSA
Phosphatidylinositol 4-kinase beta, sequence (Q9UBF8 whole entry, the tested form may be a part): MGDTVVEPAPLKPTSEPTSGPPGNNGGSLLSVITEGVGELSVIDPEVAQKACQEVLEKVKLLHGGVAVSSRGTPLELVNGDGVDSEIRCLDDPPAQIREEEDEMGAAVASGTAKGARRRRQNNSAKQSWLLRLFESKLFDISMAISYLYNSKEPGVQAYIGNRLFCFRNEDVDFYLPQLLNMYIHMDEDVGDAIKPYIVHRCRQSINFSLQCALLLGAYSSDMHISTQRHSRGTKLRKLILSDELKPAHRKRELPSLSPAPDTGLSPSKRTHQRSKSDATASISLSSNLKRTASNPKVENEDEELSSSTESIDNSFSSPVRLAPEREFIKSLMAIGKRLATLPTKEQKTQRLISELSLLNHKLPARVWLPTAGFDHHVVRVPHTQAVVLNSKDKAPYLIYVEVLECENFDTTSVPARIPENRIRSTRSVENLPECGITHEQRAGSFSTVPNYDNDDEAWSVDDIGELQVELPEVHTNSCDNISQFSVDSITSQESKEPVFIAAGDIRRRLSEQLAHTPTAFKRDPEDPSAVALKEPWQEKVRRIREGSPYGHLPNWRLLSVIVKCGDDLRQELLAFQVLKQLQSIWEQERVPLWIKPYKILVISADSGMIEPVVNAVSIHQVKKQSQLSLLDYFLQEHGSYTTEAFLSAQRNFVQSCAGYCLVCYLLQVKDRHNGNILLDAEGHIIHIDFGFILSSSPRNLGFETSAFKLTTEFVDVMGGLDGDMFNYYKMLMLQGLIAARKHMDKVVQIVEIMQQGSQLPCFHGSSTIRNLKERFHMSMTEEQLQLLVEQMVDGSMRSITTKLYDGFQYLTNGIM
PI3-kinase p110-alpha/p85-alpha, sequence (P27986 whole entry, the tested form may be a part): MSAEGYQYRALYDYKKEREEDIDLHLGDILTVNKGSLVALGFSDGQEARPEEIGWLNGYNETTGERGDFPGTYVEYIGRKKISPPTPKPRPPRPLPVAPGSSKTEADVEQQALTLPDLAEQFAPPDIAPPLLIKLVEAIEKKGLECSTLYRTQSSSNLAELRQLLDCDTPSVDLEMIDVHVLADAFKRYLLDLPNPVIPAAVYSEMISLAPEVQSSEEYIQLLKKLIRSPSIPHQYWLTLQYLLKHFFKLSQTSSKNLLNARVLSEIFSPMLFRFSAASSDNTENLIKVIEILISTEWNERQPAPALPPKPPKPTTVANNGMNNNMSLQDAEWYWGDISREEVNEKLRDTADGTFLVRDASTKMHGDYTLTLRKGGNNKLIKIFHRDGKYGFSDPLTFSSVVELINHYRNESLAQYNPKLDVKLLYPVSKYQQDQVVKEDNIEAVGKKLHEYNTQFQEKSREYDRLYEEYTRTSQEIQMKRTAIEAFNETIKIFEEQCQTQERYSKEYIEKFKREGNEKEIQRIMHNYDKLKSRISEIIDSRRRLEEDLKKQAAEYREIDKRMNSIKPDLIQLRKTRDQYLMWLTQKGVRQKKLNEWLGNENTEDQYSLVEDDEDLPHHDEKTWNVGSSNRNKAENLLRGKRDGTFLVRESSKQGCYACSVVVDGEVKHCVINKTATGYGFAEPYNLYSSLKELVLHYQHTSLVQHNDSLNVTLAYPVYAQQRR
PI3-kinase p110-alpha/p85-alpha, sequence (P42336 whole entry, the tested form may be a part): as the sequence (P42336 whole entry, the tested form may be a part, canonical isoform) above

Structure (SMILES)	pKi [1]	pKi [2]	Ratio Ki (Homo sapiens)	pKd [3]	pKd [4]	pKd [5]	pKd [6]	pKd [7]
C[C@@H]1COCCN1c1nc(-c2cnc(N)nc2)nc2c1C[C@@H]1COCCN21	8.60	6.27	214	6.92	5.72	5.74	< 4.52	6.01
C[C@@H]1COCCN1c1nc(-c2cnc(N)cn2)nc2c1C[C@@H]1COCCN21	8.10	5.77	212	5.80	4.92	4.96	< 4.52	5.49
C[C@@H]1COCCN1c1nc(-c2ccc(N)nc2)nc2c1C[C@@H]1COCCN21	7.89	5.67	165	6.21	5.21	5.06	< 4.52	5.68
